In ChEMBL document CHEMBL4118238, “Facilely accessible quinoline derivatives as potent antibacterial agents” (Bioorg Med Chem, 2018):
pIC50: −log10 of the molar value. Converted amounts (≈) assume the structure as drawn. The source made the active and inactive calls. No cut-off for these calls is given here.

Key:
Staphylococcus aureus = assay: Antibacterial activity against methicillin-resistant Staphylococcus aureus ATCC 33591 by CLSI M11-A7 protocol based method; format: functional
Procedure, shortened: (§1)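 Broth MIC by a previously described standard protocol; MIC is the lowest concentration giving complete growth inhibition. Compounds were dosed from DMSO stocks with final DMSO below 0.5%. Each experiment was repeated at least three times in duplicate.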

[1] = tested on: Staphylococcus epidermidis; assay: Antibacterial activity against methicillin resistant Staphylococcus epidermidis RP62A by CLSI M11-A7 protocol based method; format: functional; procedure, shortened: as §1
Enterococcus faecalis = assay: Antibacterial activity against vancomycin resistant Enterococcus faecalis ATCC 700802 by CLSI M11-A7 protocol based method; format: functional; procedure, shortened: as §1
Clostridioides difficile [2] = assay: Antibacterial activity against Clostridium difficile UK6 by CLSI M11-A7 protocol based method; format: functional
Procedure, shortened: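 C. difficile UK6 MICs followed CLSI media and methods for anaerobe susceptibility testing. MIC was taken as the lowest concentration giving complete growth inhibition. DMSO stocks were used, with final DMSO below 0.5%. Runs were repeated at least three times, in duplicate each time.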

HepG2 = assay: Cytotoxicity against human HepG2 cells assessed as reduction in cell viability after 24 hrs by MTT assay; format: cell-based; details: HepG2, 24 h
Procedure, shortened: (§2)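 Cells were grown in DMEM with 10% FBS and 1% penicillin/streptomycin at 37°C, 5% CO2, then seeded at 10^4 cells/well overnight. They were exposed to 128 to 0.125 µg/ml compound, or 1% DMSO control, for 24 h at 37°C. MTT was added for 4 h, formazan dissolved in DMSO for 15 min, and A540 read. IC50 was relative to control-treated cells, in three replicates.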

HEK-293T = assay: Cytotoxicity against HEK293T cells assessed as reduction in cell viability after 24 hrs by MTT assay; format: cell-based; details: Homo sapiens; procedure, shortened: as §2
[3] = Selectivity index, ratio of IC50 for human HepG2 cells to MIC for Clostridium difficile UK6; format: toxicity; details: read-out: Selectivity Index
[4] = Selectivity index, ratio of IC50 for HEK293 cells to MIC for Clostridium difficile UK6; format: toxicity; details: human, read-out: Selectivity Index
Clostridioides difficile [5] = assay: Antibacterial activity against Clostridium difficile UK6 infected in C57BL/6 mouse assessed as increase in mouse survival at 50 mg/kg, po bid via gavage for 5 days starting from 4 hrs post challenge measured from day 3 to 5 during compound dosing relative to control; format: functional
Procedure, shortened: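 Female C57BL/6 mice (6 weeks) received a six-antibiotic cocktail in drinking water for 5 days, then autoclaved water for 2 days and clindamycin 10 mg/kg ip on day −1. On day 0 they were challenged by gavage with 10^6 CFU UK6 spores. Compound was given by gavage at 50 mg/kg 4 h post-challenge, then twice daily from day 1 for five days. Survival was monitored daily versus an untreated infected group (n=10 per group).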

Clostridioides difficile [6] = assay: Antibacterial activity against Clostridium difficile UK6 infected in C57BL/6 mouse assessed as decrease in bacterial count in feces at 50 mg/kg, po bid via gavage for 5 days starting from 4 hrs post challenge by serial dilution method relative to control; format: functional; parameters: scale not given: the % may be the effect or the level left
Procedure, shortened: (§3)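 Female 6-week C57BL/6 mice (n=10 per group) got an antibiotic cocktail in drinking water for 5 days and autoclaved water for 2 days. Clindamycin 10 mg/kg ip followed one day before gavage of 10^6 CFU UK6 spores. Dosing was 50 mg/kg by gavage at 4 h, then twice daily for five days. Feces from days 1, 3 and 5 were ethanol-shocked, serially diluted and plated anaerobically 48 h. Counts are CFU/g, triplicate plates.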

Clostridioides difficile [7] = assay: Antibacterial activity against Clostridium difficile UK6 infected in C57BL/6 mouse assessed as decrease in diarrhea at 50 mg/kg, po bid via gavage for 5 days starting from 4 hrs post challenge measured daily during compound dosing; format: functional, organism-based
Procedure, shortened: (§4)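 Female 6-week C57BL/6 mice (n=10 per group) were antibiotic-pretreated, given clindamycin, then gavaged with 10^6 CFU UK6 spores. Compound was given at 50 mg/kg by gavage at 4 h post-challenge, then twice daily for five days. Mice were checked daily for five days. Percent diarrhea is mice with diarrhea divided by mice in the group, compared by Pearson chi-square.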

Clostridioides difficile [8] = assay: Antibacterial activity against Clostridium difficile UK6 infected in C57BL/6 mouse assessed as decrease in diarrhea at 50 mg/kg, po bid via gavage for 5 days starting from 4 hrs post challenge measured after 2 days relative to control; format: functional; parameters: scale not given: the % may be the effect or the level left; procedure, shortened: as §4
Clostridioides difficile [9] = assay: Antibacterial activity against Clostridium difficile UK6 infected in C57BL/6 mouse assessed as decrease in bacterial count in feces at 50 mg/kg, po bid via gavage for 5 days starting from 4 hrs post challenge measured after 5 days by serial dilution method relative to control; format: functional; procedure, shortened: as §3
Mus musculus [10] = assay: Toxicity in C57BL/6 mouse assessed as diarrhea at 50 mg/kg, po bid via gavage for 5 days starting from 4 hrs post challenge measured; format: organism-based; details: in vivo
Procedure, shortened: (§5)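 Uninfected female 6-week C57BL/6 mice (n=5) received 50 mg/kg by gavage on the infected group's schedule: at 4 h, then twice daily for five days. They were monitored daily for five days for weight change, survival, diarrhea and other disease signs.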

Mus musculus [11] = assay: Toxicity in C57BL/6 mouse assessed as development of Clostridium difficile infection symptoms at 50 mg/kg, po bid via gavage for 5 days starting from 4 hrs post challenge measured; format: organism-based; details: in vivo; procedure, shortened: as §5

Compound	MIC (Staphylococcus aureus)	MIC [1]	MIC (Enterococcus faecalis)	MIC (Clostridioides difficile [2])	further results
COc1cc2nccc(Nc3ccc(F)c(Cl)c3)c2cc1OCc1ccccc1C	1.5 µg/mL (≈ 3.55 µM)	3 µg/mL (≈ 7.09 µM)	1.5 µg/mL (≈ 3.55 µM)	8 µg/mL (≈ 18.9 µM)	
COc1cc2nccc(Nc3ccc(C(F)(F)F)cc3)c2cc1OCc1ccc(C(F)(F)F)cc1	0.75 µg/mL (≈ 1.52 µM)	3 µg/mL (≈ 6.09 µM)	0.75 µg/mL (≈ 1.52 µM)	2 µg/mL (≈ 4.06 µM)	pIC50 (HepG2): 4.15; pIC50 (HEK-293T): 4.24; selectivity ratio [3]: 15; selectivity ratio [4]: 15
COc1cc2nccc(Nc3ccc(C)cc3)c2cc1OCc1ccc(C(F)(F)F)cc1	3 µg/mL (≈ 6.84 µM)	3 µg/mL (≈ 6.84 µM)	3 µg/mL (≈ 6.84 µM)	4 µg/mL (≈ 9.12 µM)	
COc1cc2nccc(Nc3ccc(F)c(Cl)c3)c2cc1OCCOc1ccccc1	3 µg/mL (≈ 6.84 µM)	3 µg/mL (≈ 6.84 µM)	3 µg/mL (≈ 6.84 µM)	4 µg/mL (≈ 9.11 µM)	
COc1cc2nccc(Nc3ccc(F)c(Cl)c3)c2cc1OCc1ccc(C(C)C)cc1	1.5 µg/mL (≈ 3.33 µM)	6 µg/mL (≈ 13.3 µM)	3 µg/mL (≈ 6.65 µM)	1 µg/mL (≈ 2.22 µM)	pIC50 (HepG2): 3.83; pIC50 (HEK-293T): 3.84; selectivity ratio [3]: > 60; selectivity ratio [4]: > 60; Activity (Clostridioides difficile [5]): 20%; Activity (Clostridioides difficile [6]): >80%; Activity (Clostridioides difficile [7]): Active; Activity (Clostridioides difficile [8]): 32%; fold change (FC) (Clostridioides difficile [9]): 14; Activity (Mus musculus [10]): Non-Toxic; Activity (Mus musculus [11]): Non-Toxic
CCCCCCCCCC(=O)N[C@@H](Cc1c[nH]c2ccccc12)C(=O)N[C@@H](CC(N)=O)C(=O)N[C@@H](CC(=O)O)C(=O)N[C@@H]1C(=O)NCC(=O)N[C@@H](CCCN)C(=O)N[C@@H](CC(=O)O)C(=O)N[C@H](C)C(=O)N[C@@H](CC(=O)O)C(=O)NCC(=O)N[C@H](CO)C(=O)N[C@@H]([C@H](C)CC(=O)O)C(=O)N[C@@H](CC(=O)c2ccccc2N)C(=O)O[C@@H]1C [DAPTOMYCIN]	0.5 µg/mL (≈ 0.309 µM)	0.5 µg/mL (≈ 0.309 µM)	1 µg/mL (≈ 0.617 µM)		
COc1cc2nccc(Nc3ccc(C)cc3)c2cc1OCc1ccc(C)cc1	12 µg/mL (≈ 31.2 µM)			> 16 µg/mL	
COc1cc2nccc(Nc3ccc(F)c(Cl)c3)c2cc1OCc1ccc(C(F)(F)F)cc1	1.5 µg/mL (≈ 3.15 µM)	3 µg/mL (≈ 6.29 µM)	1.5 µg/mL (≈ 3.15 µM)	4 µg/mL (≈ 8.39 µM)	
COc1cc2nccc(Nc3cccc(C(F)(F)F)c3)c2cc1OCc1ccc(C(F)(F)F)cc1	3 µg/mL (≈ 6.09 µM)	6 µg/mL (≈ 12.2 µM)	3 µg/mL (≈ 6.09 µM)	4 µg/mL (≈ 8.12 µM)	
CN[C@H](CC(C)C)C(=O)N[C@H]1C(=O)N[C@@H](CC(N)=O)C(=O)N[C@H]2C(=O)N[C@H]3C(=O)N[C@H](C(=O)N[C@H](C(=O)O)c4cc(O)cc(O)c4-c4cc3ccc4O)[C@H](O)c3ccc(c(Cl)c3)Oc3cc2cc(c3O[C@@H]2O[C@H](CO)[C@@H](O)[C@H](O)[C@H]2O[C@H]2C[C@](C)(N)[C@H](O)[C@H](C)O2)Oc2ccc(cc2Cl)[C@H]1O [VANCOMYCIN]				0.5 µg/mL (≈ 0.345 µM)	
